ChEMBL document CHEMBL5058577, “EUbOPEN Chemogenomics Library 2 (Multiplex)” (2022)

Test system: Fibroblast
Experiment: Multiplex assay against human fibroblast
Format: toxicity, cell-based
Outline: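 Four dyes were applied at seeding to live cells: Hoechst33342, BioTracker Green Microtubule Cytoskeleton Dye, MitoTracker Red and Annexin V Alexa Fluor 680. Imaging after compound addition used a CQ1 microscope at 37°C and 5% CO2. CellPathfinder machine-learning gating then sorted cells into Hoechst high-intensity objects or normal cells, normal cells into healthy, pyknosed or fragmented nuclei, and pyknosed cells into mitotic or apoptotic, with tubulin, mitochondrial-mass and membrane-permeability phenotypes given as per cents of healthy-nucleus cells.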

[1] = 12 h, 1 µM, compound concentration 1 uM, replicate 1
[2] = 12 h, 1 µM, compound concentration 1 uM, replicate 2
[3] = 12 h, 10 µM, compound concentration 10 uM, replicate 1
[4] = 12 h, 10 µM, compound concentration 10 uM, replicate 2
[5] = 24 h, 1 µM, compound concentration 1 uM, replicate 1
[6] = 24 h, 1 µM, compound concentration 1 uM, replicate 2
[7] = 24 h, 10 µM, compound concentration 10 uM, replicate 1
[8] = 24 h, 10 µM, compound concentration 10 uM, replicate 2
[9] = 48 h, 1 µM, compound concentration 1 uM, replicate 1
[10] = 48 h, 1 µM, compound concentration 1 uM, replicate 2
[11] = 48 h, 10 µM, compound concentration 10 uM, replicate 1
[12] = 48 h, 10 µM, compound concentration 10 uM, replicate 2

## CC[C@H]1OC(=O)[C@H](C)[C@@H](O[C@H]2C[C@@](C)(OC)[C@@H](O)[C@H](C)O2)[C@H](C)[C@@H](O[C@@H]2O[C@H](C)C[C@H](N(C)C)[C@H]2O)[C@@]2(C)CC(C)=C(O2)[C@H](C)[C@@H](O)[C@]1(C)O
[1]
  Population Apoptotic (%): 37%
  Population Fragmented Nuclei (%): 13%
  Population Healthy Nuclei (%): 72%
  Population Hoechst High Intensity Objects (%): 2%
  Population Membrane Permeable-Phenotype (%): 0%
  Population Mitochondria Different-Phenotype (%): 8%
  Population Mitotic Cells (%): 62%
  Population Normal (%): 97%
  Population Pyknosed Nuclei (%): 13%
  Population Tubulin-Different-Phenotype (%): 40%
  Total Cell Count: 176
[2]
  Population Apoptotic (%): 46%
  Population Fragmented Nuclei (%): 23%
  Population Healthy Nuclei (%): 57%
  Population Hoechst High Intensity Objects (%): 3%
  Population Membrane Permeable-Phenotype (%): 9%
  Population Mitochondria Different-Phenotype (%): 6%
  Population Mitotic Cells (%): 53%
  Population Normal (%): 96%
  Population Pyknosed Nuclei (%): 18%
  Population Tubulin-Different-Phenotype (%): 53%
  Total Cell Count: 170
[3]
  Population Apoptotic (%): 48%
  Population Fragmented Nuclei (%): 24%
  Population Healthy Nuclei (%): 63%
  Population Hoechst High Intensity Objects (%): 3%
  Population Membrane Permeable-Phenotype (%): 0%
  Population Mitochondria Different-Phenotype (%): 25%
  Population Mitotic Cells (%): 52%
  Population Normal (%): 96%
  Population Pyknosed Nuclei (%): 12%
  Population Tubulin-Different-Phenotype (%): 86%
  Total Cell Count: 205
[4]
  Population Apoptotic (%): 40%
  Population Fragmented Nuclei (%): 41%
  Population Healthy Nuclei (%): 33%
  Population Hoechst High Intensity Objects (%): 4%
  Population Membrane Permeable-Phenotype (%): 14%
  Population Mitochondria Different-Phenotype (%): 11%
  Population Mitotic Cells (%): 59%
  Population Normal (%): 95%
  Population Pyknosed Nuclei (%): 25%
  Population Tubulin-Different-Phenotype (%): 73%
  Total Cell Count: 133
[5]
  Population Apoptotic (%): 52%
  Population Fragmented Nuclei (%): 18%
  Population Healthy Nuclei (%): 69%
  Population Hoechst High Intensity Objects (%): 4%
  Population Membrane Permeable-Phenotype (%): 0%
  Population Mitochondria Different-Phenotype (%): 7%
  Population Mitotic Cells (%): 47%
  Population Normal (%): 95%
  Population Pyknosed Nuclei (%): 12%
  Population Tubulin-Different-Phenotype (%): 45%
  Total Cell Count: 173
[6]
  Population Apoptotic (%): 46%
  Population Fragmented Nuclei (%): 29%
  Population Healthy Nuclei (%): 52%
  Population Hoechst High Intensity Objects (%): 3%
  Population Membrane Permeable-Phenotype (%): 7%
  Population Mitochondria Different-Phenotype (%): 5%
  Population Mitotic Cells (%): 53%
  Population Normal (%): 96%
  Population Pyknosed Nuclei (%): 17%
  Population Tubulin-Different-Phenotype (%): 36%
  Total Cell Count: 176
[7]
  Population Apoptotic (%): 52%
  Population Fragmented Nuclei (%): 22%
  Population Healthy Nuclei (%): 69%
  Population Hoechst High Intensity Objects (%): 2%
  Population Membrane Permeable-Phenotype (%): 0%
  Population Mitochondria Different-Phenotype (%): 37%
  Population Mitotic Cells (%): 47%
  Population Normal (%): 97%
  Population Pyknosed Nuclei (%): 8%
  Population Tubulin-Different-Phenotype (%): 89%
  Total Cell Count: 199
[8]
  Population Apoptotic (%): 46%
  Population Fragmented Nuclei (%): 40%
  Population Healthy Nuclei (%): 39%
  Population Hoechst High Intensity Objects (%): 1%
  Population Membrane Permeable-Phenotype (%): 8%
  Population Mitochondria Different-Phenotype (%): 12%
  Population Mitotic Cells (%): 53%
  Population Normal (%): 98%
  Population Pyknosed Nuclei (%): 20%
  Population Tubulin-Different-Phenotype (%): 81%
  Total Cell Count: 127
[9]
  Population Apoptotic (%): 55%
  Population Fragmented Nuclei (%): 17%
  Population Healthy Nuclei (%): 71%
  Population Hoechst High Intensity Objects (%): 3%
  Population Membrane Permeable-Phenotype (%): 0%
  Population Mitochondria Different-Phenotype (%): 9%
  Population Mitotic Cells (%): 44%
  Population Normal (%): 96%
  Population Pyknosed Nuclei (%): 11%
  Population Tubulin-Different-Phenotype (%): 57%
  Total Cell Count: 168
[10]
  Population Apoptotic (%): 56%
  Population Fragmented Nuclei (%): 32%
  Population Healthy Nuclei (%): 54%
  Population Hoechst High Intensity Objects (%): 2%
  Population Membrane Permeable-Phenotype (%): 7%
  Population Mitochondria Different-Phenotype (%): 5%
  Population Mitotic Cells (%): 43%
  Population Normal (%): 97%
  Population Pyknosed Nuclei (%): 13%
  Population Tubulin-Different-Phenotype (%): 56%
  Total Cell Count: 173
[11]
  Population Apoptotic (%): 84%
  Population Fragmented Nuclei (%): 24%
  Population Healthy Nuclei (%): 68%
  Population Hoechst High Intensity Objects (%): 8%
  Population Membrane Permeable-Phenotype (%): 0%
  Population Mitochondria Different-Phenotype (%): 40%
  Population Mitotic Cells (%): 15%
  Population Normal (%): 91%
  Population Pyknosed Nuclei (%): 6%
  Population Tubulin-Different-Phenotype (%): 91%
  Total Cell Count: 216
[12]
  Population Apoptotic (%): 58%
  Population Fragmented Nuclei (%): 43%
  Population Healthy Nuclei (%): 47%
  Population Hoechst High Intensity Objects (%): 7%
  Population Membrane Permeable-Phenotype (%): 6%
  Population Mitochondria Different-Phenotype (%): 8%
  Population Mitotic Cells (%): 41%
  Population Normal (%): 92%
  Population Pyknosed Nuclei (%): 9%
  Population Tubulin-Different-Phenotype (%): 78%
  Total Cell Count: 139
